Laboratory results: ChEMBL document CHEMBL1126292, “Selective beta 3-adrenergic agonists of brown adipose tissue and thermogenesis. 2. [4-[2-[(2-Hydroxy-3-phenoxypropyl)amino]ethoxy]phenoxy]acetamides” (J Med Chem, 1992)
≈ marks a conversion by molar mass, not a printed value.

Legend:
[1] = molecular target: Beta-3 adrenergic receptor (Rattus norvegicus) (UniProt P26255); assay: Stimulation of GDP binding against beta-3 adrenergic receptor in brown adipose tissue (BAT) mitochondria of rats after peroral administration (Dose necessary to produce 50% of the isoprenaline effect).
Beta-3 adrenergic receptor (Rattus norvegicus), sequence (P26255 whole entry): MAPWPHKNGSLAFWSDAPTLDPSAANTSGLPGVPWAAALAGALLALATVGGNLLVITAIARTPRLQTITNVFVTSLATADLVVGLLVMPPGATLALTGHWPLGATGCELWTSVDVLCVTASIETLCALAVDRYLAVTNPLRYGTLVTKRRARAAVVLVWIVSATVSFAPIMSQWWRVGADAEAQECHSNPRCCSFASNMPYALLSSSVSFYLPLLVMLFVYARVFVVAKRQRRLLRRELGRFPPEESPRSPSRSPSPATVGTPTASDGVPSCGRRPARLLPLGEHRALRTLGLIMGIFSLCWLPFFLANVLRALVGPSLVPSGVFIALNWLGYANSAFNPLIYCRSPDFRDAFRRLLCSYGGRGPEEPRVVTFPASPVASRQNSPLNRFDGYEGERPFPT

[2] = Aqueous solubility at a pH 7; assay type: physicochemical; settings: read-out: S
Method in brief: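 Aqueous solubility was measured on the hydrochloride salts in aqueous buffer of 0.15 M sodium chloride and 0.01 M sodium dihydrogen phosphate at pH 7. Values are given in mg mL⁻¹.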

[3] = Partition coefficient (logP); assay type: physicochemical; settings: octanol/water
Method in brief: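 log P is the octanol–water partition coefficient.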

[4] = system: Rattus norvegicus; assay: Ratio of the dose (D500, peroral administration) elevating the rat heart rate to 500 bpm and GDP ED50.; assay type: functional
[5] = molecular target: Beta-3 adrenergic receptor (Rattus norvegicus) (UniProt P26255); assay: Dose of the compound (peroral administration) to […] GDP binding against Beta-3 adrenergic receptor in brown adipose tissue(BAT mitochondria) of rats. [Dose necessary to produce 50% of the isoprenaline effect]

GDP ED50 [1] [mg/kg]	solubility [2] [µg/mL]	logP [3]	GDP ED50 [5] [mg/kg]	Structure (SMILES)	Selectivity index [4]
1.3	–	–	–	O=C(COc1ccc(OCCNCC(O)COc2ccccc2)cc1)N1Cc2ccccc2C1 (centres undefined)	–
0.3	400 (≈ 1110 µM)	1.1	–	NC(=O)COc1ccc(OCCNCC(O)COc2ccccc2)cc1 (centres undefined)	>100
0.69	–	–	–	O=C(COc1ccc(OCCNCC(O)COc2ccccc2)cc1)NCc1cccs1 (centres undefined)	–
0.85	–	–	–	CC(CO)NC(=O)COc1ccc(OCCNCC(O)COc2ccccc2)cc1.O (centres undefined)	>50
1.38	–	–	–	O=C(COc1ccc(OCCNCC(O)COc2ccccc2)cc1)Nc1ccccc1 (centres undefined)	–
1.53	–	–	–	O=C(COc1ccc(OCCNCC(O)COc2ccccc2)cc1)NCc1ccco1 (centres undefined)	–
0.47	36000 (≈ 86000 µM)	0.5	–	O=C(COc1ccc(OCCNCC(O)COc2ccccc2)cc1)NCCCO (centres undefined)	>100
0.25	40 (≈ 88.8 µM)	3.2	–	O=C(COc1ccc(OCCNCC(O)COc2ccccc2)cc1)NCc1ccccc1 (centres undefined)	>100
0.72	–	–	–	O=C(COc1ccc(OCCNCC(O)COc2ccccc2)cc1)NCCOc1ccccc1 (centres undefined)	>100
4.16	–	–	–	COCCNC(=O)COc1ccc(OCCNC[C@H](O)COc2ccc(O)cc2)cc1	–
0.77	–	–	–	O=C(COc1ccc(OCCNC[C@H](O)COc2ccccc2)cc1)NCCO	>50
3.1	–	–	–	O=C(COc1ccc(OCCNCC(O)COc2ccccc2)cc1)NC1CCCC1 (centres undefined)	>10
3.88	–	–	–	COCC(C)NC(=O)COc1ccc(OCCNCC(O)COc2ccccc2)cc1 (centres undefined)	–
1.5	–	–	–	CCCCNC(=O)COc1ccc(OCCNCC(O)COc2ccccc2)cc1 (centres undefined)	>100
1.8	–	–	–	O=C(COc1ccc(OCCNCC(O)COc2ccccc2)cc1)N1CCCC1 (centres undefined)	>50
1.15	–	–	–	NNC(=O)COc1ccc(OCCNCC(O)COc2ccccc2)cc1 (centres undefined)	–
0.4	900 (≈ 2240 µM)	2.4	–	CC(C)NC(=O)COc1ccc(OCCNCC(O)COc2ccccc2)cc1 (centres undefined)	>100
0.4	2000 (≈ 4670 µM)	2.6	–	O=C(COc1ccc(OCCNCC(O)COc2ccccc2)cc1)N1CCCCC1 (centres undefined)	>100
0.83	–	–	–	COCCCNC(=O)COc1ccc(OCCNCC(O)COc2ccccc2)cc1 (centres undefined)	>100
0.25	–	–	–	CNC(=O)COc1ccc(OCC(C)NCC(O)COc2ccccc2)cc1 (centres undefined)	>10
1.2	–	–	–	CNC(=O)COc1ccc(OCCNCC(O)COc2ccccc2)cc1 (centres undefined)	>50
3.2	–	–	–	CC(C)CNC(=O)COc1ccc(OCCNCC(O)COc2ccccc2)cc1 (centres undefined)	–
0.92	–	–	–	O=C(COc1ccc(OCCNCC(O)COc2ccccc2)cc1)NCc1ccc(Cl)cc1 (centres undefined)	>50
1.23	–	–	–	O=C(COc1ccc(OCCNCC(O)COc2ccccc2)cc1)NCCc1ccccc1 (centres undefined)	>50
2.24	–	–	–	NC(=O)COc1ccc(OCCNCC(O)COc2ccccc2F)cc1 (centres undefined)	>10

GDP ED50 [1] [mg/kg]	solubility [2] [µg/mL]	logP [3]	GDP ED50 [5] [mg/kg]	Structure (SMILES)	Selectivity index [4]
8.6	–	–	–	CN(Cc1ccccc1)C(=O)COc1ccc(OCCNCC(O)COc2ccccc2)cc1 (centres undefined)	–
1.1	–	–	–	CNC(=O)COc1ccc(OCCNCC(O)COc2ccccc2F)cc1 (centres undefined)	>50
1.4	–	–	–	CN(C)C(=O)COc1ccc(OCCNCC(O)COc2ccccc2)cc1 (centres undefined)	>50
1.16	–	–	–	CCN(CC)C(=O)COc1ccc(OCCNCC(O)COc2ccccc2)cc1 (centres undefined)	33
0.49	–	–	–	O=C(COc1ccc(OCCNCC(O)COc2ccccc2)cc1)N1CCCO1 (centres undefined)	–
0.64	–	–	–	C=CCNC(=O)COc1ccc(OCCNCC(O)COc2ccccc2)cc1 (centres undefined)	>100
0.48	–	–	–	O=C(COc1ccc(OCCNCC(O)COc2ccccc2)cc1)NOCc1ccccc1 (centres undefined)	–
1.7	–	–	–	CCC(C)NC(=O)COc1ccc(OCCNCC(O)COc2ccccc2)cc1 (centres undefined)	–
0.67	–	–	–	O=C(COc1ccc(OCCNCC(O)COc2ccccc2)cc1)NCCO (centres undefined)	>100
7.9	–	–	–	O=C(COc1ccc(OCCNCC(O)COc2ccccc2F)cc1)N1CCCCC1 (centres undefined)	–
1.18	–	–	–	NC(=O)CNC(=O)COc1ccc(OCCNCC(O)COc2ccccc2)cc1 (centres undefined)	>50
0.5	–	–	–	O=C(COc1ccc(OCCNCC(O)COc2ccccc2)cc1)NO (centres undefined)	>100
0.34	–	–	–	COCCNC(=O)COc1ccc(OCCNC[C@H](O)COc2ccccc2)cc1	>100
–	600 (≈ 1490 µM)	2.4	0.2	CCCNC(=O)COc1ccc(OCCNCC(O)COc2ccccc2)cc1 (centres undefined)	>100
0.57	–	–	–	CNC(=O)COc1ccc(OCCNC[C@H](O)COc2ccccc2)cc1	>100
0.96	–	–	–	CC(NC(=O)COc1ccc(OCCNCC(O)COc2ccccc2)cc1)c1ccccc1 (centres undefined)	>10
0.24	11000 (≈ 26300 µM)	1.7	–	COCCNC(=O)COc1ccc(OCCNCC(O)COc2ccccc2)cc1 (centres undefined)	>100
69.9	–	–	–	COCCNC(=O)COc1ccc(OCCNC[C@@H](O)COc2ccccc2)cc1	–
0.31	–	–	–	CNC(=O)COc1cccc(OCCNCC(O)COc2ccccc2)c1 (centres undefined)	74
0.44	–	–	–	O=C(COc1ccc(OCCNCC(O)COc2ccccc2)cc1)N1CCc2ccccc2C1 (centres undefined)	>100
0.5	–	–	–	CCNC(=O)COc1ccc(OCCNCC(O)COc2ccccc2)cc1 (centres undefined)	>100
2.77	–	–	–	O=C(COc1ccc(OCCNCC(O)COc2ccccc2)cc1)NCc1ccc(Cl)cc1Cl (centres undefined)	–
0.79	–	–	–	O=C(COc1ccc(OCCNCC(O)COc2ccccc2)cc1)NC1CC1 (centres undefined)	>50
0.54	–	–	–	O=C(COc1ccc(OCCNCC(O)COc2ccccc2)cc1)N1CCOCC1 (centres undefined)	>100
1.03	–	–	–	C=CCNC(=O)COc1ccc(OCC(C)NCC(O)COc2ccccc2)cc1 (centres undefined)	>20
